Measurements: ChEMBL document CHEMBL1141093, “Metabolic regio- and stereoselectivity of cytochrome P450 2D6 towards 3,4-methylenedioxy-N-alkylamphetamines: in silico predictions and experimental validation” (J Med Chem, 2005)

Experiments:
Cytochrome P450 2D6 [1] = target: T1, Cytochrome P450 2D6 (Homo sapiens, UniProt P10635, F120A); assay: Vmax for oxidation to 3,4-OH-MA by cytochrome P450 2D6 (Phe120Ala mutant); expressed in 10E5 fluorescence units min-1 nmol-1 CYP; assay type: ADME
Method in brief: (§1)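 E. coli membranes expressing His-tagged wild-type or Phe120Ala CYP2D6 (25 nM CYP) were incubated in 50 mM KPi pH 7.4 with 5 mM MgCl2. Substrate was tested at 10 concentrations, 0–200 µM. After 5 min preincubation at 37 °C, an NADPH-regenerating system was added (0.2 mM NADPH final). Reactions ran 10 min and were stopped with HClO4. Products were separated by C18 HPLC and read by fluorescence (ex 280/em 320 nm). Km and Vmax came from nonlinear regression of peak areas; at least two independent experiments.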

Cytochrome P450 2D6 [2] = target: T1, Cytochrome P450 2D6; assay: Vmax for oxidation to N-OH-MDMA by cytochrome P450 2D6 (Phe120Ala mutant); expressed in 10E5 fluorescence units min-1 nmol-1 CYP; assay type: ADME; method in brief: as §1
Cytochrome P450 2D6 [3] = target: Cytochrome P450 2D6 (Homo sapiens, UniProt P10635); assay: Vmax for oxidation to 3,4-OH-MA by cytochrome P450 2D6 (wild type pSP19T7LT); expressed in 10E5 fluorescence units min-1 nmol-1 CYP; assay type: ADME; method in brief: as §1
CCCNC(C)Cc1ccc2c(c1)OCO2 [4] = assay: (§2) Michaelis-Menten constant for oxidation to MDA by cytochrome P450 2D6 (Phe120Ala mutant); assay type: ADME, Homo sapiens; method in brief: as §1
CCNC(C)Cc1ccc2c(c1)OCO2 [5] = assay: as §2; assay type: ADME, Homo sapiens; method in brief: as §1
CNC(C)Cc1ccc2c(c1)OCO2 [6] = assay: as §2; assay type: ADME, Homo sapiens; method in brief: as §1
[7] = system: CN[C@@H](C)Cc1ccc2c(c1)OCO2; assay: as §2; assay type: ADME, Homo sapiens; method in brief: as §1
[8] = system: CN[C@H](C)Cc1ccc2c(c1)OCO2; assay: as §2; assay type: ADME, Homo sapiens; method in brief: as §1
CCCNC(C)Cc1ccc2c(c1)OCO2 [9] = assay: (§3) Michaelis-Menten constant for oxidation to 3,4-OH-MA by cytochrome P450 2D6 (Phe120Ala mutant); assay type: ADME, Homo sapiens; method in brief: as §1
CCNC(C)Cc1ccc2c(c1)OCO2 [10] = assay: as §3; assay type: ADME, Homo sapiens; method in brief: as §1
CNC(C)Cc1ccc2c(c1)OCO2 [11] = assay: as §3; assay type: ADME, Homo sapiens; method in brief: as §1
[12] = system: CN[C@@H](C)Cc1ccc2c(c1)OCO2; assay: as §3; assay type: ADME, Homo sapiens; method in brief: as §1
[13] = system: CN[C@H](C)Cc1ccc2c(c1)OCO2; assay: as §3; assay type: ADME, Homo sapiens; method in brief: as §1
CCCNC(C)Cc1ccc2c(c1)OCO2 [14] = assay: (§4) Michaelis-Menten constant for oxidation to N-OH-MDMA by cytochrome P450 2D6 (Phe120Ala mutant); assay type: ADME, Homo sapiens; method in brief: as §1
CCNC(C)Cc1ccc2c(c1)OCO2 [15] = assay: as §4; assay type: ADME, Homo sapiens; method in brief: as §1
CNC(C)Cc1ccc2c(c1)OCO2 [16] = assay: as §4; assay type: ADME, Homo sapiens; method in brief: as §1
[17] = system: CN[C@@H](C)Cc1ccc2c(c1)OCO2; assay: as §4; assay type: ADME, Homo sapiens; method in brief: as §1
[18] = system: CN[C@H](C)Cc1ccc2c(c1)OCO2; assay: as §4; assay type: ADME, Homo sapiens; method in brief: as §1
Cytochrome P450 2D6 [19] = target: T1, Cytochrome P450 2D6; assay: Vmax for oxidation to 3,4-OH-MA by cytochrome P450 2D6 (Phe120Ala mutant); expressed as 10E5 fluorescence units min-1 nmol-1 CYP; expressed in 10E5 fluorescence units min-1 nmol-1 CYP; assay type: ADME; method in brief: as §1
[20] = substrate: CCCNC(C)Cc1ccc2c(c1)OCO2; assay: (§5) Michaelis-Menten constant for oxidation to 3,4-OH-MA by cytochrome P450 2D6 (wild type pSP19T7LT); assay type: ADME, Homo sapiens; method in brief: as §1
[21] = substrate: CNC(C)Cc1ccc2c(c1)OCO2; assay: as §5; assay type: ADME, Homo sapiens; method in brief: as §1
[22] = substrate: CN[C@@H](C)Cc1ccc2c(c1)OCO2; assay: as §5; assay type: ADME, Homo sapiens; method in brief: as §1
[23] = substrate: CN[C@H](C)Cc1ccc2c(c1)OCO2; assay: as §5; assay type: ADME, Homo sapiens; method in brief: as §1

T1 sequence (P10635 whole entry F120A): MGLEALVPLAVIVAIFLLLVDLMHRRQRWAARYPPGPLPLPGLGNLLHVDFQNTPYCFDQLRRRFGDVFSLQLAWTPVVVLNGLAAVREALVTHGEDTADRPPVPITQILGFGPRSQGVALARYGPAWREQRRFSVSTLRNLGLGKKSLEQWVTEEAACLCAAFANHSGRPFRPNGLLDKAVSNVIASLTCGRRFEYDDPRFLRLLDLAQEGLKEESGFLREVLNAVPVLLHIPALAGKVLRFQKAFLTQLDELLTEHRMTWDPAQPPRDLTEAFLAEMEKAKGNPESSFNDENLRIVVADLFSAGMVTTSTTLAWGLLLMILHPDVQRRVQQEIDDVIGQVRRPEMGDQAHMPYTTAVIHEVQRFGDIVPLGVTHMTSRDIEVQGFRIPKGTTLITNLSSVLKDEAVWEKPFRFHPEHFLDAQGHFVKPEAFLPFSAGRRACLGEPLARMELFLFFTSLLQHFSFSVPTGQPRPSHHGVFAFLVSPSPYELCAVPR

CCCNC(C)Cc1ccc2c(c1)OCO2 (stereo not drawn)
Vmax (Cytochrome P450 2D6 [1]): 7.5 | Vmax (Cytochrome P450 2D6 [2]): 3 | Vmax (Cytochrome P450 2D6 [3]): 1.3

CCNC(C)Cc1ccc2c(c1)OCO2 (stereo not drawn)
Vmax (Cytochrome P450 2D6 [1]): 2.9 | Vmax (Cytochrome P450 2D6 [2]): 1.4 | Vmax (Cytochrome P450 2D6 [3]): 1.2

CN[C@H](C)Cc1ccc2c(c1)OCO2
Vmax (Cytochrome P450 2D6 [1]): 2.4 | Vmax (Cytochrome P450 2D6 [2]): 10.7 | Vmax (Cytochrome P450 2D6 [3]): 1.2

CNC(C)Cc1ccc2c(c1)OCO2 (stereo not drawn) [MIDOMAFETAMINE]
Vmax (Cytochrome P450 2D6 [1]): 2.2 | Vmax (Cytochrome P450 2D6 [3]): 1.2

Cytochrome P450 2D6 (Homo sapiens; F120A)
Km (CCCNC(C)Cc1ccc2c(c1)OCO2 [4]): 9.1 µM | kcat (CCCNC(C)Cc1ccc2c(c1)OCO2 [4]): 0.122 s⁻¹ | Km (CCNC(C)Cc1ccc2c(c1)OCO2 [5]): 4.5 µM | kcat (CCNC(C)Cc1ccc2c(c1)OCO2 [5]): 0.07 s⁻¹ | Km (CNC(C)Cc1ccc2c(c1)OCO2 [6]): 14.5 µM | kcat (CNC(C)Cc1ccc2c(c1)OCO2 [6]): 0.0583 s⁻¹ | Km [7]: 10.3 µM | kcat [7]: 0.0633 s⁻¹ | Km [8]: 26.1 µM | kcat [8]: 0.0983 s⁻¹ | Km (CCCNC(C)Cc1ccc2c(c1)OCO2 [9]): 5.2 µM | Km (CCNC(C)Cc1ccc2c(c1)OCO2 [10]): 3.3 µM | Km (CNC(C)Cc1ccc2c(c1)OCO2 [11]): 11.8 µM | Km [12]: 4.9 µM | Km [13]: 13.2 µM | Km (CCCNC(C)Cc1ccc2c(c1)OCO2 [14]): 28 µM | Km (CCNC(C)Cc1ccc2c(c1)OCO2 [15]): 5.7 µM | Km (CNC(C)Cc1ccc2c(c1)OCO2 [16]): 11.2 µM | Km [17]: 6.9 µM | Km [18]: 20.6 µM

CN[C@@H](C)Cc1ccc2c(c1)OCO2
Vmax (Cytochrome P450 2D6 [2]): 8.4 | Vmax (Cytochrome P450 2D6 [19]): 2.4

B1: Cytochrome P450 2D6 (Homo sapiens) (protein)
chain: MGLEALVPLAVIVAIFLLLVDLMHRRQRWAARYPPGPLPLPGLGNLLHVDFQNTPYCFDQLRRRFGDVFSLQLAWTPVVVLNGLAAVREALVTHGEDTADRPPVPITQILGFGPRSQGVFLARYGPAWREQRRFSVSTLRNLGLGKKSLEQWVTEEAACLCAAFANHSGRPFRPNGLLDKAVSNVIASLTCGRRFEYDDPRFLRLLDLAQEGLKEESGFLREVLNAVPVLLHIPALAGKVLRFQKAFLTQLDELLTEHRMTWDPAQPPRDLTEAFLAEMEKAKGNPESSFNDENLRIVVADLFSAGMVTTSTTLAWGLLLMILHPDVQRRVQQEIDDVIGQVRRPEMGDQAHMPYTTAVIHEVQRFGDIVPLGVTHMTSRDIEVQGFRIPKGTTLITNLSSVLKDEAVWEKPFRFHPEHFLDAQGHFVKPEAFLPFSAGRRACLGEPLARMELFLFFTSLLQHFSFSVPTGQPRPSHHGVFAFLVSPSPYELCAVPR
Km [20]: 1 µM | Km [21]: 1.9 µM | Km [22]: 3.3 µM | kcat [22]: 0.02 s⁻¹ | Km [23]: 2.7 µM
